# Entries after “also recorded” stand apart in the source; their conditions may differ. Like-named read-outs stand apart in the source and are kept apart here. Positions of bridges follow the written chain, without caps; N, C: chain ends. Non-standard residues stand in square brackets, D forms with d. Residues, ends and D or L forms follow the SMILES beside them. No end group written: not given here. *: point of attachment. S5 = C=CCCC[C@](C)(N)C(=O)O; code λ = not defined here; Dap = NC[C@H](N)C(=O)O; ClAc = O=C(CCl)*
# T1: hBfl-1 (Homo sapiens, UniProt Q16548)
# T1 sequence (Q16548 with tags, fused parts or gaps): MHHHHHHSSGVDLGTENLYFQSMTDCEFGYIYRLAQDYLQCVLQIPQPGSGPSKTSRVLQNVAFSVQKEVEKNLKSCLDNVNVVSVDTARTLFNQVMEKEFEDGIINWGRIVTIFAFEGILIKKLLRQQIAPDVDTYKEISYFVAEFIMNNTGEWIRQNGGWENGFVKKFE
# T2: biotin-BID (Biotin-lc-EDIIRNIARHLAQVGDSMDR-NH2) (N-terminal biotin-lc (aminohexanoic acid); C-terminal amide)
# T2 peptide: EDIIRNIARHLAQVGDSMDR
# T3: hBfl-1ΔTm(1–149) (human)
# T3 chain: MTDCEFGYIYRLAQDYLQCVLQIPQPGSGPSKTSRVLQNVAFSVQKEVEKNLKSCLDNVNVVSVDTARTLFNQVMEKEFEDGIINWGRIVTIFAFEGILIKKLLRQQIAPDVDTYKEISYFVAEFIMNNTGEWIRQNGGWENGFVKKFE
# T4: hMcl-1 (172–323) (human), Q07820
# T4 chain: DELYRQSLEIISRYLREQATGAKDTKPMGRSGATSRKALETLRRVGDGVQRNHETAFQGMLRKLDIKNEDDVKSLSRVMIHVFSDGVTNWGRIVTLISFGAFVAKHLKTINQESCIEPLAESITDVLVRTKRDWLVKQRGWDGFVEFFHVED
# B1: cyc_hNOXA (Ac-CATQLRRFGDKLNFRQKLLNLISKLFC-NH2) (peptide)
# peptide: Ac-CATQLRRFGDKLNFRQKLLNLISKLFC-NH2
# modifications: also: cyclic (cyc_), mode of cyclisation not given here
# B2: hBfl-1ΔTm(1–149) (domain or fragment)
# chain: T3 chain
# B3: 130E7 (peptide)
# chain: [Dap](ClAc)IAQELRRIGDEFNAYYARR
# B4: λ_hNOXA (Ac-λ…-NH2) (peptide)
# chain: Ac-[code λ]ATQLRRFGDKLNFRQKLLN-NH2
# modifications: reading uncertain
# B5: hNOXA (Ac-…-NH2) (peptide)
# peptide: Ac-CATQLRRFGDKLNFRQKLLN-NH2
# B6: NOXA B (Ac-PADLKDECAQLRRIGDKVNL-NH2) (peptide)
# peptide: Ac-PADLKDECAQLRRIGDKVNL-NH2
# B7: hMcl-1 (172-323), Q07820 172-323 (domain or fragment)
# chain: T4 chain
# B8: NOXA A (Ac-AELPPEFAAQLRKIGDKVYC-NH2) (peptide)
# peptide: Ac-AELPPEFAAQLRKIGDKVYC-NH2
# B9: hNOXAs (Ac-…-NH2) (peptide)
# peptide: Ac-CATQLRRFGDKLN-NH2
# B10: hNOXA (Ac-CATQLRRFGDKLNFRQKLLN-NH2) (peptide)
# peptide: Ac-CATQLRRFGDKLNFRQKLLN-NH2
# B11: 130G4 (peptide)
# chain: PRRPRRPRRPRRPRR[Dap](ClAc)IAQELRRIGDEFNAYYARR
# B12: homo_hNOXA (Ac-h…-NH2) (peptide)
# chain: Ac-[code h]ATQLRRFGDKLNFRQKLLN-NH2
# B13: hNOXAs (Ac-CATQLRRFGDKLN-NH2) (peptide)
# peptide: Ac-CATQLRRFGDKLN-NH2
# B14: C1A_hNOXAs (Ac-AATQLRRFGDKLN-NH2) (peptide)
# peptide: Ac-AATQLRRFGDKLN-NH2
# Assays:
# [1] = target: Recombinant hBcl-2 protein (human); assay: DELFIA displacement assay
# [2] = target: Bcl-xL ΔTM (Bcl-xL deletion mutant lacking the transmembrane domain) (human); assay: DELFIA displacement assay
# primary CLL cells = assay type: cell-based, human; settings: primary CLL cells alone or cocultured with stroma-NK-tert cells, 48 h
# Procedure, shortened: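 Primary CLL cells were taken as PBMC from heparinized patient blood by Ficoll density gradient, using samples >95% CD5+/CD19+. They were cultured in RPMI with 10% heat-inactivated FBS at 3 × 10^5 cells/well, 37 °C, 5% CO2, alone or on bone-marrow NK-tert stroma ([…]), with test compound for 48 h. Cells were gated CD19/CD5 (4 °C, 30 min), stained with DiOC6 (30 min, 37 °C), and analysed by flow cytometry as % SIA.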
# hBfl-1 [3] = target: T1, hBfl-1; assay: Isothermal titration calorimetry against hBfl-1; assay type: binding; settings: VP-ITC, reverse fashion (protein titrated into compound), 25 °C, PBS + 10% DMSO
# hBfl-1 [4] = target: T1, hBfl-1; assay: DELFIA displacement of biotinylated BID BH3 peptide from hBfl-1; assay type: binding; settings: hBfl-1 versus hMcl-1
# hBfl-1 [5] = target: T1, hBfl-1; assay: Covalent adduct formation by SDS gel electrophoresis; assay type: binding; settings: hBfl-1 10 μM, equimolar peptide, 15 min to 2 h
# Procedure, shortened: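 Synthetic peptide and human Bcl-2 family protein were incubated together at equimolar 10 μM. hBfl-1 (10 μM) was sampled with or without peptide at 15 min, 30 min, 1 h and 2 h. Samples were resolved by SDS-PAGE and stained with Coomassie.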
# hMcl-1 (172–323) = hMcl-1 (172–323) (human, UniProt Q07820 172-323); assay: DELFIA displacement assay
# hBfl-1ΔTm(1–149) [6] = target: B2; assay: DELFIA displacement assay
# [7] = target: T2, biotin-BID …; assay: DELFIA displacement assay
# hBfl-1ΔTm(1–149) [8] = target: B2; assay: ITC
# hBfl-1ΔTm(1–149) (human) = target: T3, hBfl-1ΔTm(1–149) (human); assay: DELFIA displacement assay
# [9] = target: Recombinant hBcl-2 protein (human); assay: DELFIA displacement assay; remark: listed apart in the source
# [10] = target: Bcl-xL ΔTM (Bcl-xL deletion mutant lacking the transmembrane domain) (human); assay: DELFIA displacement assay; remark: listed apart in the source
# [11] = target: T4, hMcl-1 (172–323) (human), Q07820; assay: DELFIA displacement assay
# [12] = target: 130E7 (covalent hBIM derived BH3 peptide, Ac-λ…-NH2) (human); assay: ITC
molecule,measurement,setting,value
NOXA A (Ac-…-NH2) (peptide),IC50,[1],> 1000 nM
same,IC50,[2],> 1000 nM
Nc1nc(F)nc2c1ncn2[C@@H]1O[C@H](CO)[C@@H](O)[C@@H]1O [fludarabine],"single agent activity (% SIA), in words",primary CLL cells,limited activity
CC[C@H](C)[C@H](NC(=O)[C@H](CNC(=O)CCl)NC(C)=O)C(=O)N[C@@H](C)C(=O)N[C@@H](CCC(N)=O)C(=O)N[C@@H](CCC(=O)O)C(=O)N[C@@H](CC(C)C)C(=O)N[C@@H](CCCNC(=N)N)C(=O)N[C@@]1(C)CCC/C=C\CCC[C@@](C)(C(=O)N[C@@H](Cc2ccccc2)C(=O)N[C@@H](CC(N)=O)C(=O)N[C@@H](C)C(=O)N[C@@H](Cc2ccc(O)cc2)C(=O)N[C@@H](Cc2ccc(O)cc2)C(=O)N[C@@H](C)C(=O)N[C@@H](CCCNC(=N)N)C(=O)N[C@@H](CCCNC(=N)N)C(N)=O)NC(=O)[C@H](CC(=O)O)NC(=O)CNC(=O)[C@H]([C@@H](C)CC)NC1=O [130D11] (Ac-[Dap](ClAc)IAQELR[S5]IGD[S5]FNAYYARR-NH2; staple (Z) 8-12),ITC KD hBfl-1,hBfl-1 [3],not detected; also recorded: no significant binding
COc1cc([C@@H]2c3cc4c(cc3[C@@H](O[C@@H]3O[C@@H]5CO[C@@H](C)O[C@H]5[C@H](O)[C@H]3O)[C@H]3COC(=O)[C@H]23)OCO4)cc(OC)c1O [etoposide],"single agent activity (% SIA), in words",primary CLL cells,limited activity
Ac-CATQLRRFGDKLNFRQKLLN-NH2 [hNOXA],increased affinity for hBfl-1 over hMcl-1,hBfl-1 [4],over 2 orders of magnitude
same,"covalent complex with hBfl-1 (SDS-PAGE, Coomassie)",hBfl-1 [5],formed a covalent complex
NOXA B (Ac-…-NH2) (peptide),IC50,[1],> 1000 nM
same,IC50,[2],> 1000 nM
B1,IC50,hMcl-1 (172–323),344 nM
same,IC50,hBfl-1ΔTm(1–149) [6],86 nM
B2,binding result,[7],binds
B3,Kd,hBfl-1ΔTm(1–149) [8],2.6 nM
B4,IC50,hBfl-1ΔTm(1–149) (human),287 nM
same,IC50,[9],> 1000 nM
same,IC50,[10],> 1000 nM
same,IC50,[11],233 nM
B5,IC50,[1],> 1000 nM
same,IC50,[2],> 1000 nM
B6,IC50,hBfl-1ΔTm(1–149) [6],431 nM
B7,Kd,[12],2 nM
B8,IC50,hBfl-1ΔTm(1–149) [6],> 1000 nM
B9,IC50,[1],> 1000 nM
same,IC50,[2],> 1000 nM
B10,IC50,hMcl-1 (172–323),228 nM
same,IC50,hBfl-1ΔTm(1–149) [6],7.5 nM
B11,Kd,hBfl-1ΔTm(1–149) [8],23 nM
B12,IC50,hBfl-1ΔTm(1–149) (human),83 nM
same,IC50,[9],> 1000 nM
same,IC50,[10],> 1000 nM
same,IC50,[11],266 nM
B13,IC50,hMcl-1 (172–323),> 1000 nM
same,IC50,hBfl-1ΔTm(1–149) [6],15 nM
B14,IC50,hMcl-1 (172–323),> 1000 nM
same,IC50,hBfl-1ΔTm(1–149) [6],> 1000 nM

# From publication PMC5320539 (ACS Chemical Biology, 2016)
